Screens: PubChem, several laboratories
CaV13 FRET inh: Disruptors of the CACNA1D IQ motif to Ca2+-dependent inactivation inhibitor domain association, primary screening, Förster resonance energy transfer in intact living …. HEK cells, CFP/YFP FRET ICDI-IQ, plate reader, 10 min; percent FRET-ratio fall versus neutral wells. inhibition, % at 12.3 µM. 0.098% of 340,000 active. AID 743397;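 active = mean replicate inhibition of at least 30% and at least 1% of replicates passing that level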;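 also: 0% = median of the neutral control wells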
Vif inh: blocks HIV Vif function. inhibition, % at 7.49 µM. HEK293T cells, Vif self-association by quenched fluorescence, imaging, 24 h. AID 602346. 0.35% of 340,000 active; in the data active = inhibition above about 50%, passing the limit was not always enough
GC-A act: GC-A (human) enzyme activation; P16066; HEK293 GC-A cells, cGMP TR-FRET, EC30 ANP; 0% at EC30 ANP, 100% saturating ANP; activation, % at 10 µM; 0.14% of 370,000 active; in the data active = activation above about 40%
Target sequence (P16066 whole entry, looked up): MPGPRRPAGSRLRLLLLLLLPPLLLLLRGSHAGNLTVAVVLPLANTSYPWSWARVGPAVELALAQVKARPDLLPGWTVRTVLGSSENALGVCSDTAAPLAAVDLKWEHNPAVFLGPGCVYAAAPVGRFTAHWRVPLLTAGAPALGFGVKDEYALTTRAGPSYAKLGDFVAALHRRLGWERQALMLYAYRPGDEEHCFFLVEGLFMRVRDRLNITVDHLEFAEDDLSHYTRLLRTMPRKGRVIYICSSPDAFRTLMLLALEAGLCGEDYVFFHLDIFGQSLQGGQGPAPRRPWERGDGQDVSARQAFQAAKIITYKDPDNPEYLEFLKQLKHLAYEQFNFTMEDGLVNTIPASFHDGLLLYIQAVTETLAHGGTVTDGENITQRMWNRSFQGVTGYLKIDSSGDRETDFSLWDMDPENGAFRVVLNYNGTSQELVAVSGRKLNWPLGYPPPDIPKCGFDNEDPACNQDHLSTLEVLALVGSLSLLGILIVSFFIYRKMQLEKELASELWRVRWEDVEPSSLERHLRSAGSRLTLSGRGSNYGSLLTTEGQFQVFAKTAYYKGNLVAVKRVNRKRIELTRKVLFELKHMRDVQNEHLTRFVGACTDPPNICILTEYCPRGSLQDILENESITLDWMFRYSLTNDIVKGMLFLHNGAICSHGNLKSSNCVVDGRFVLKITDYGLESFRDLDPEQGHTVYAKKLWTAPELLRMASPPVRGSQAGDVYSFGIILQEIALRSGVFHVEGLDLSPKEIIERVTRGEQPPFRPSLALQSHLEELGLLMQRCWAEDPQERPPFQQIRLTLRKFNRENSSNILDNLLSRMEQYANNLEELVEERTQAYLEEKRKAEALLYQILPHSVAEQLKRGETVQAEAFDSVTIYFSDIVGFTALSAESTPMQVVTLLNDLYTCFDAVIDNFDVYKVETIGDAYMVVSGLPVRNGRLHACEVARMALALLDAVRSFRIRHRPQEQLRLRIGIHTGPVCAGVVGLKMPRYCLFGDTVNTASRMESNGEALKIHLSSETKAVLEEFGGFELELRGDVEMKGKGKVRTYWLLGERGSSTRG
Xi reactivation: activators of X-chromosome reactivation in mouse fibroblasts; XiGFP mouse fibroblasts, % GFP-positive cells imaging, 3 d; cells co-treated with 5-aza-dC sensitizer; scaled so ellipticine positive control = 100%; 0.055% of 360,000 active; activation, % at 7.58 µM;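 active = mean normalized replicate activation at least 10% and every replicate at or above 10%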;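 also: 0% = median of on-plate neutral control wells and 100% = ellipticine 6 µM median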
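material = 68-5-11 XiGFP fibroblast line | medium = DMEM plus 5-aza-dC sensitizer | schedule = 3 days compound exposure | benchmarks = positive control ellipticine, 6 µM final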
Glyco luc inh: blocks N-linked glycosylation in D54 reporter cells. reporter increase, % at 12.5 µM. D54 ERlucT glycosylation luciferase reporter, 24 h; percent of 100 nM tunicamycin response. AID 588692. 0.23% of 360,000 active;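 active = mean luciferase reporter signal, scaled so untreated is 0 and the glycosylation-blocking control 100, at or above a set limit in every replicate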;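 also: luciferase carries N-glycosylation sites so blocking glycosylation raises the light; 0% = median of neutral control wells and 100% = median of 100 nM tunicamycin wells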
GC-B act: GC-B (human) receptor activation. P20594. HEK293-GC-B cells, CNP EC30, cGMP TR-FRET; 0% at EC30 CNP, 100% saturating CNP. activation, % at 10 µM. 0.11% of 370,000 active. AID 1920062;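 active = activation at 10 µM reaching about 35% in either raw or pattern-adjusted values, limit read from the data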
* hit, by the source's call; i = inactive; x = no result shown; + = active, no number. In the library only some 0.7% were active in any assay of this set; here they are far more common.

SMILES	CaV13 FRET inh	Vif inh	GC-A act	Xi reactivation	Glyco luc inh	GC-B act
C=CC[C@H](CC(=O)N(CCO)Cc1ccccc1)C(=O)N[C@H](COC(=O)[C@@H](CC=C)Cc1ccc(F)cc1)C(C)(C)C	-6	-8	0	0	2	0
CCOC(=O)N1CCN(C(=O)C2CCN(C(=O)c3ccccc3C)CC2)CC1	-5	6	41*	1	-8	18
C[C@H](O)C#Cc1ccc2c(c1)O[C@H](CN(C)C(=O)CN(C)C)[C@H](C)CN([C@H](C)CO)S2(=O)=O	x	x	x	-1	x	x
CCOC(=O)CSc1nnc(-c2ccccc2)o1	x	-1	-1	x	2	1
O=C(c1cc(COc2cccc3cccnc23)on1)N1CCC[C@H]1CO	-7	51*	8	0	2	4
COc1cc(N=Nc2cccc(S(N)(=O)=O)c2)c2ccccc2c1N	-22	53*	-33	3	116*	-1
O=C1c2cccc3c(N4CCCCC4)ccc(c23)C(=O)N1c1ccc(O)cc1	-15	112*	1	1	-5	-10
Cc1ccc(S(=O)(=O)Nc2ccc3c(c2)C(=O)N([C@@H](C)CO)C[C@@H](C)[C@@H](CN(C)CC2CCCCC2)OCCCC[C@@H](C)O3)cc1	x	x	x	0	x	x
CCOc1cc(/C=C2/C(=O)ON=C2C)ccc1OCc1ccccc1	-12	x	43*	0	x	37*
Cc1ccc(CNC(=O)c2cc(C3CC3)nc3c2cnn3C(C)C)cc1	-6	-13	40*	0	1	50*
Cc1ccc(-c2cn3nc(-c4ccccc4)c(-c4ccccc4)nc3n2)cc1	-3	i	5	78*	-3	-7
COc1cccc(-c2cnc3c(c2)C(=O)N([C@@H](C)CO)C[C@@H](C)[C@H](CN(C)CC2CCCC2)O3)c1	x	x	x	0	x	x
COc1ccc(N2CCN(C(=O)C3Cc4ccccc4CN3C(=O)c3ccccc3)CC2)cc1 (stereo not drawn)	-1	-6	0	0	1	-4
Fc1ccccc1CNc1nc(-c2cccnc2)nc2ccccc12	-2	-4	32	0	0	36*
C[C@@H]1CN([C@@H](C)CO)C(=O)c2cc(Br)cnc2O[C@@H]1CN(C)C(=O)c1ccccc1	x	x	x	-1	x	x
O=C(OCc1ccc(Br)cc1)c1cnc(Cl)c(Cl)c1	-2	5	15	0	15	-4
COc1ccc(C[C@H]2CN3C(=NC[C@@H]3C(C)C)N2CCNC(=O)CCC2CCCCC2)cc1	-6	0	-4	0	-2	-8
C[C@H](CO)N1C[C@H](C)[C@@H](CN(C)S(=O)(=O)c2cccs2)Oc2c(NS(=O)(=O)c3cccs3)cccc2C1=O	x	x	x	0	x	x
C[C@@H]1CN([C@H](C)CO)C(=O)Cc2cc(NC(=O)CCCCCC(=O)Nc3ccccc3N)ccc2O[C@H]1CN(C)S(C)(=O)=O	x	x	x	0	x	x
Cc1noc(C)c1NC(=O)Nc1ccc2c(c1)CC(=O)N([C@H](C)CO)C[C@H](C)[C@H](CN(C)S(=O)(=O)c1ccc(F)cc1)O2	x	x	x	0	x	x
Cn1nc(C(F)(F)F)c(/C=N/OC(=O)c2ccc(Cl)cc2)c1Cl	-5	19	3	x	0	-4
Cc1ccc(F)c(Cn2cnc3c(cnn3C(C)(C)C)c2=O)c1Cl	-4	-4	32	0	-6	38*
Nc1c(N(Cc2ccccc2)C(=O)COc2ccc([N+](=O)[O-])cc2)c(=O)[nH]c(=O)n1Cc1ccccc1	-2	2	-5	0	123*	-3
O=C(Nc1c(Cl)ccc2nsnc12)c1ccc([N+](=O)[O-])o1	-7	18	-4	0	46*	5
O=C(Nc1ccccc1N1CCOCC1)c1ccc2nc[nH]c2c1	-2	-3	1	0	27*	-2
SMILES	CaV13 FRET inh	Vif inh	GC-A act	Xi reactivation	Glyco luc inh	GC-B act
CC1CCN(S(=O)(=O)c2ccc(NC(=O)c3ccncc3)cc2)CC1	x	-9	0	0	-1	-4
CCCNC(=O)N1CC2(CN(S(=O)(=O)c3ccc(OC)cc3)C2)c2c(n(C)c3cc(OC)ccc23)[C@H]1CO	x	x	x	0	x	x
O=c1c2ccccc2nnn1Cc1ccc2ccccc2c1	-31	-4	2	73*	-1	2
CC1(C)Cc2c(c(N3CCOCC3)nc3sc4c(NCc5ccco5)nnnc4c23)CS1	x	36	55*	x	-2	48*
Cc1ccc(C)c(C(=O)COC(=O)c2ccc(C)c(S(=O)(=O)N3CCOCC3)c2)c1	-3	59*	-1	0	0	4
O=c1[nH]c(=O)n(C2OC(CO)C(O)C2O)cc1Br (stereo not drawn)	-5	13	-3	0	0	2
COc1ccc2c(c1)C(=O)N1[C@H]3c4cc(Br)ccc4OC[C@@H]3[C@H](c3ccccc3)[C@]1(C)C(=O)N2	x	26	x	x	37*	x
C[C@@H]1CCCCO[C@@H](CN(C)C(=O)Nc2ccc(F)cc2)[C@H](C)CN([C@H](C)CO)C(=O)c2cc(NS(=O)(=O)c3ccc(Cl)cc3)ccc2O1	x	x	x	0	x	x
CCOC(=O)c1c(C)n(C)c2ccc(OCC(O)CN3CCC(C)CC3)cc12 (stereo not drawn)	40*	2	-2	0	2	-1
CC1(Cc2ccc(C(F)(F)F)nc2)C(=O)Nc2cc(-c3ccccc3Cl)ccc21 (stereo not drawn)	-5	-7	42*	0	-4	2
COc1ccc2c3c(n(C)c2c1)[C@H](CO)N(C)CC31CCN(S(=O)(=O)c2cccc(C)c2)CC1	x	x	x	0	x	x
COc1ccccc1N(O)C1CC(=O)N(c2ccc(Br)cc2)C1=O (stereo not drawn)	-5	-2	1	x	1	4
CCCC(=O)Nc1nc2c(C)c(Cl)ccc2s1	-1	-13	43*	0	0	-3
CNC[C@H]1OCc2ccccc2-c2c(n(C)c3ccccc23)C(=O)N([C@@H](C)CO)C[C@H]1C	x	x	x	1	x	x
CCCOc1c(Br)cc(C2C3=C(CCCC3=O)N(C)C3=C2C(=O)CCC3)cc1OC	+	14	2	0	-1	4
O=C(Cc1ccccn1)N[C@H]1CC[C@H](CC(=O)N2CCCCC2)O[C@H]1CO	x	x	x	1	x	x
CCCOc1ccccc1/C=C1\SC(N)=NC1=O	44*	-2	-3	0	-2	3
C[C@H]1CC=CC[C@@H](c2ccc(F)cc2)NC(=O)[C@H](C)N(C)C(=O)c2ccccc2O1 (mixture of isomers)	x	x	x	1	x	x
